Tested on: U2OS
Assay: Multiplex assay against U2OS
Type: toxicity, cell-based
Settings: human
Method in brief: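 Values for tubulin, mitochondrial-mass and membrane-permeability phenotypes are per cents of cells with healthy nuclei. These cells were identified by CellPathfinder machine-learning gating of live cells that had been stained at seeding with Hoechst33342, BioTracker Green Microtubule Cytoskeleton Dye, MitoTracker Red and Annexin V Alexa Fluor 680 and imaged on a CQ1 microscope at 37°C and 5% CO2 after compound addition. The gating first set Hoechst high-intensity objects apart from normal cells, then split normal cells into healthy, pyknosed or fragmented nuclei, and pyknosed cells into mitotic or apoptotic.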

[1] = 12 h, 1 µM, compound concentration 1 uM, replicate 1
[2] = 12 h, 1 µM, compound concentration 1 uM, replicate 2
[3] = 12 h, 10 µM, compound concentration 10 uM, replicate 1
[4] = 12 h, 10 µM, compound concentration 10 uM, replicate 2
[5] = 24 h, 1 µM, compound concentration 1 uM, replicate 1
[6] = 24 h, 1 µM, compound concentration 1 uM, replicate 2
[7] = 24 h, 10 µM, compound concentration 10 uM, replicate 1
[8] = 24 h, 10 µM, compound concentration 10 uM, replicate 2
[9] = 48 h, 1 µM, compound concentration 1 uM, replicate 1
[10] = 48 h, 1 µM, compound concentration 1 uM, replicate 2
[11] = 48 h, 10 µM, compound concentration 10 uM, replicate 1
[12] = 48 h, 10 µM, compound concentration 10 uM, replicate 2

For O=c1ccc2ccc(OCCCCN3CCN(c4cccc5sccc45)CC3)cc2[nH]1 [BREXPIPRAZOLE], the “Population Apoptotic (%)” value [1] was 73%, the “Population Fragmented Nuclei (%)” value [1] was 23% and the “Population Healthy Nuclei (%)” value [1] was 62%. The “Population Hoechst High Intensity Objects (%)” value [1] was 6%, the “Population Membrane Permeable-Phenotype (%)” value [1] was 40% and the “Population Mitochondria Different-Phenotype (%)” value [1] was 19%. For the same molecule, the “Population Mitotic Cells (%)” value [1] was 26%, the “Population Normal (%)” value [1] was 93% and the “Population Pyknosed Nuclei (%)” value [1] was 13%. For the same molecule, the “Population Tubulin-Different-Phenotype (%)” value [1] was 36%, the “Total Cell Count” value [1] was 178 and the “Population Apoptotic (%)” value [2] was 55%. The “Population Fragmented Nuclei (%)” value [2] was 16%, the “Population Healthy Nuclei (%)” value [2] was 69% and the “Population Hoechst High Intensity Objects (%)” value [2] was 2%. The “Population Membrane Permeable-Phenotype (%)” value [2] was 32%, the “Population Mitochondria Different-Phenotype (%)” value [2] was 24% and the “Population Mitotic Cells (%)” value [2] was 44%. The “Population Normal (%)” value [2] was 97%, the “Population Pyknosed Nuclei (%)” value [2] was 14% and the “Population Tubulin-Different-Phenotype (%)” value [2] was 30%. For the same molecule, the “Total Cell Count” value [2] was 126, the “Population Apoptotic (%)” value [3] was 86% and the “Population Fragmented Nuclei (%)” value [3] was 31%. The “Population Healthy Nuclei (%)” value [3] was 27%, the “Population Hoechst High Intensity Objects (%)” value [3] was 6% and the “Population Membrane Permeable-Phenotype (%)” value [3] was 57%. For the same molecule, the “Population Mitochondria Different-Phenotype (%)” value [3] was 82%, the “Population Mitotic Cells (%)” value [3] was 13% and the “Population Normal (%)” value [3] was 93%. For the same molecule, the “Population Pyknosed Nuclei (%)” value [3] was 41%, the “Population Tubulin-Different-Phenotype (%)” value [3] was 83% and the “Total Cell Count” value [3] was 220. The “Population Apoptotic (%)” value [4] was 82%, the “Population Fragmented Nuclei (%)” value [4] was 21% and the “Population Healthy Nuclei (%)” value [4] was 43%. For the same molecule, the “Population Hoechst High Intensity Objects (%)” value [4] was 9%, the “Population Membrane Permeable-Phenotype (%)” value [4] was 53% and the “Population Mitochondria Different-Phenotype (%)” value [4] was 90%. The “Population Mitotic Cells (%)” value [4] was 17%, the “Population Normal (%)” value [4] was 90% and the “Population Pyknosed Nuclei (%)” value [4] was 35%. The “Population Tubulin-Different-Phenotype (%)” value [4] was 95%, the “Total Cell Count” value [4] was 109 and the “Population Apoptotic (%)” value [5] was 68%. The “Population Fragmented Nuclei (%)” value [5] was 26%, the “Population Healthy Nuclei (%)” value [5] was 55% and the “Population Hoechst High Intensity Objects (%)” value [5] was 3%. The “Population Membrane Permeable-Phenotype (%)” value [5] was 19%, the “Population Mitochondria Different-Phenotype (%)” value [5] was 22% and the “Population Mitotic Cells (%)” value [5] was 31%. The “Population Normal (%)” value [5] was 96%, the “Population Pyknosed Nuclei (%)” value [5] was 18% and the “Population Tubulin-Different-Phenotype (%)” value [5] was 18%. The “Total Cell Count” value [5] was 181, the “Population Apoptotic (%)” value [6] was 66% and the “Population Fragmented Nuclei (%)” value [6] was 12%. For the same molecule, the “Population Healthy Nuclei (%)” value [6] was 67%, the “Population Membrane Permeable-Phenotype (%)” value [6] was 22% and the “Population Mitochondria Different-Phenotype (%)” value [6] was 28%. For the same molecule, the “Population Mitotic Cells (%)” value [6] was 33%, the “Population Pyknosed Nuclei (%)” value [6] was 19% and the “Population Tubulin-Different-Phenotype (%)” value [6] was 16%. For the same molecule, the “Total Cell Count” value [6] was 128, the “Population Apoptotic (%)” value [7] was 93% and the “Population Fragmented Nuclei (%)” value [7] was 30%. The “Population Healthy Nuclei (%)” value [7] was 25%, the “Population Hoechst High Intensity Objects (%)” value [7] was 13% and the “Population Membrane Permeable-Phenotype (%)” value [7] was 47%. The “Population Mitochondria Different-Phenotype (%)” value [7] was 67%, the “Population Mitotic Cells (%)” value [7] was 6% and the “Population Normal (%)” value [7] was 86%. For the same molecule, the “Population Pyknosed Nuclei (%)” value [7] was 44%, the “Population Tubulin-Different-Phenotype (%)” value [7] was 76% and the “Total Cell Count” value [7] was 213. For the same molecule, the “Population Apoptotic (%)” value [8] was 91%, the “Population Fragmented Nuclei (%)” value [8] was 19% and the “Population Healthy Nuclei (%)” value [8] was 26%. For the same molecule, the “Population Hoechst High Intensity Objects (%)” value [8] was 22%, the “Population Membrane Permeable-Phenotype (%)” value [8] was 56% and the “Population Mitochondria Different-Phenotype (%)” value [8] was 86%. For the same molecule, the “Population Mitotic Cells (%)” value [8] was 8%, the “Population Normal (%)” value [8] was 77% and the “Population Pyknosed Nuclei (%)” value [8] was 54%. The “Population Tubulin-Different-Phenotype (%)” value [8] was 91%, the “Total Cell Count” value [8] was 112 and the “Population Apoptotic (%)” value [9] was 64%. For the same molecule, the “Population Fragmented Nuclei (%)” value [9] was 21%, the “Population Healthy Nuclei (%)” value [9] was 61% and the “Population Hoechst High Intensity Objects (%)” value [9] was 4%. For the same molecule, the “Population Membrane Permeable-Phenotype (%)” value [9] was 9%, the “Population Mitochondria Different-Phenotype (%)” value [9] was 12% and the “Population Mitotic Cells (%)” value [9] was 35%. The “Population Normal (%)” value [9] was 95%, the “Population Pyknosed Nuclei (%)” value [9] was 16% and the “Population Tubulin-Different-Phenotype (%)” value [9] was 8%. For the same molecule, the “Total Cell Count” value [9] was 240, the “Population Apoptotic (%)” value [10] was 73% and the “Population Fragmented Nuclei (%)” value [10] was 22%. For the same molecule, the “Population Healthy Nuclei (%)” value [10] was 56%, the “Population Hoechst High Intensity Objects (%)” value [10] was 2% and the “Population Membrane Permeable-Phenotype (%)” value [10] was 34%. The “Population Mitochondria Different-Phenotype (%)” value [10] was 31%, the “Population Mitotic Cells (%)” value [10] was 26% and the “Population Normal (%)” value [10] was 97%. The “Population Pyknosed Nuclei (%)” value [10] was 21%, the “Population Tubulin-Different-Phenotype (%)” value [10] was 18% and the “Total Cell Count” value [10] was 161. The “Population Apoptotic (%)” value [11] was 96%, the “Population Fragmented Nuclei (%)” value [11] was 45% and the “Population Healthy Nuclei (%)” value [11] was 12%. The “Population Hoechst High Intensity Objects (%)” value [11] was 26%, the “Population Membrane Permeable-Phenotype (%)” value [11] was 45% and the “Population Mitochondria Different-Phenotype (%)” value [11] was 30%. For the same molecule, the “Population Mitotic Cells (%)” value [11] was 3%, the “Population Normal (%)” value [11] was 73% and the “Population Pyknosed Nuclei (%)” value [11] was 41%. The “Population Tubulin-Different-Phenotype (%)” value [11] was 40%, the “Total Cell Count” value [11] was 215 and the “Population Apoptotic (%)” value [12] was 100%. For the same molecule, the “Population Fragmented Nuclei (%)” value [12] was 29%, the “Population Healthy Nuclei (%)” value [12] was 14% and the “Population Hoechst High Intensity Objects (%)” value [12] was 32%. The “Population Membrane Permeable-Phenotype (%)” value [12] was 70%, the “Population Mitochondria Different-Phenotype (%)” value [12] was 90% and the “Population Mitotic Cells (%)” value [12] was 0%. The “Population Normal (%)” value [12] was 67%, the “Population Pyknosed Nuclei (%)” value [12] was 56% and the “Population Tubulin-Different-Phenotype (%)” value [12] was 90%. For the same molecule, the “Total Cell Count” value [12] was 105.
